ChEMBL document CHEMBL4270616, “Asymmetrical meta-methoxylated diarylpentanoids: Rational design, synthesis and anti-cancer evaluation in-vitro” (Eur J Med Chem, 2018)

What was measured:
[1] = Cytotoxicity against human EJ28 cells assessed as inhibition of cell proliferation at 20 uM after 72 hrs by MTT assay relative to control; assay type: functional; conditions: EJ-28, 72 h
Method in brief: (§1)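 Single-concentration screen at 20 μM with 72 h exposure in DMEM with 10% FBS, final DMSO 0.1%. Read-out was MTT (5 mg/mL, 4 h, 37°C), DMSO solubilisation and absorbance at 570 nm, expressed as percent inhibition. Lines reaching a threshold percentage went on to IC50 determination.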

[2] = tested on: SW-620; test: Induction of apoptosis in human SW620 cells assessed as early apoptotic cells at 1.25 uM after 72 hrs by Annexin V-FITC/propidium iodide staining based flow cytometry (reference value: 2.1%); assay type: functional
[3] = tested on: SW-620; test: Induction of apoptosis in human SW620 cells assessed as necrotic cells at 1.25 uM after 48 hrs by Annexin V-FITC/propidium iodide staining based flow cytometry (reference value: 0.23%); assay type: functional
[4] = tested on: SW-620; test: Induction of apoptosis in human SW620 cells assessed as early apoptotic cells at 2.5 uM after 24 hrs by Annexin V-FITC/propidium iodide staining based flow cytometry (reference value: 2.35%); assay type: functional
[5] = tested on: SW-620; test: Induction of apoptosis in human SW620 cells assessed as late apoptotic cells at 5 uM after 72 hrs by Annexin V-FITC/propidium iodide staining based flow cytometry (reference value: 0.29%); assay type: functional
[6] = tested on: SW-620; test: Induction of apoptosis in human SW620 cells assessed as live cells at 2.5 uM after 72 hrs by Annexin V-FITC/propidium iodide staining based flow cytometry (reference value: 97.34%); assay type: functional
[7] = tested on: SW-620; test: Induction of apoptosis in human SW620 cells assessed as early apoptotic cells at 5 uM after 48 hrs by Annexin V-FITC/propidium iodide staining based flow cytometry (reference value: 2.75%); assay type: functional
[8] = tested on: SW-620; test: Induction of apoptosis in human SW620 cells assessed as early apoptotic cells at 10 uM after 72 hrs by Annexin V-FITC/propidium iodide staining based flow cytometry (reference value: 2.1%); assay type: functional
[9] = tested on: SW-620; test: Induction of apoptosis in human SW620 cells assessed as late apoptotic cells at 10 uM after 24 hrs by Annexin V-FITC/propidium iodide staining based flow cytometry (reference value: 0.43%); assay type: functional
[10] = tested on: SW-620; test: Induction of apoptosis in human SW620 cells assessed as necrotic cells at 1.25 uM after 24 hrs by Annexin V-FITC/propidium iodide staining based flow cytometry (reference value: 0.15%); assay type: functional
[11] = tested on: SW-620; test: Induction of apoptosis in human SW620 cells assessed as early apoptotic cells at 10 uM after 24 hrs by Annexin V-FITC/propidium iodide staining based flow cytometry (reference value: 2.35%); assay type: functional
[12] = tested on: SW-620; test: Induction of apoptosis in human SW620 cells assessed as late apoptotic cells at 10 uM after 72 hrs by Annexin V-FITC/propidium iodide staining based flow cytometry (reference value: 0.29%); assay type: functional
[13] = tested on: SW-620; test: Induction of ROS generation in human SW620 cells after 12 hrs by DCFDA staining based flow cytometry; assay type: functional, cell-based
Method in brief: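 SW620 cells (2×10^5/well) adhered overnight and were loaded with 10 μM DCFDA in medium for 1 h, then washed twice with PBS. Compound exposure followed at several concentrations for 12 h, with untreated and hydrogen peroxide-treated controls. Harvested cells were resuspended in PBS and DCF fluorescence read by flow cytometry at ex 488/em 525 nm.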

[14] = tested on: SW-620; test: Induction of apoptosis in human SW620 cells assessed as live cells at 2.5 uM after 24 hrs by Annexin V-FITC/propidium iodide staining based flow cytometry (reference value: 97.03%); assay type: functional
[15] = tested on: SW-620; test: Induction of apoptosis in human SW620 cells assessed as live cells at 5 uM after 24 hrs by Annexin V-FITC/propidium iodide staining based flow cytometry (reference value: 97.03%); assay type: functional
[16] = tested on: SW-620; test: Induction of apoptosis in human SW620 cells assessed as live cells at 10 uM after 48 hrs by Annexin V-FITC/propidium iodide staining based flow cytometry (reference value: 96.26%); assay type: functional
[17] = tested on: SW-620; test: Induction of apoptosis in human SW620 cells assessed as live cells at 1.25 uM after 72 hrs by Annexin V-FITC/propidium iodide staining based flow cytometry (reference value: 97.34%); assay type: functional
[18] = tested on: SW-620; test: Induction of apoptosis in human SW620 cells after 24 to 72 hrs by Annexin V-FITC/propidium iodide staining based flow cytometry; assay type: functional, cell-based
[19] = tested on: HT-1080; test: Cytotoxicity against human HT1080 cells assessed as inhibition of cell proliferation at 20 uM after 72 hrs by MTT assay relative to control; assay type: functional; conditions: HT-1080, 72 h; method in brief: as §1
[20] = tested on: SW-620; test: Induction of apoptosis in human SW620 cells assessed as live cells at 1.25 uM after 24 hrs by Annexin V-FITC/propidium iodide staining based flow cytometry (reference value: 97.03%); assay type: functional
[21] = tested on: SW-620; test: Induction of apoptosis in human SW620 cells assessed as necrotic cells at 5 uM after 48 hrs by Annexin V-FITC/propidium iodide staining based flow cytometry (reference value: 0.23%); assay type: functional
[22] = tested on: SW-620; test: Anticlonogenic activity against human SW620 cells assessed as colony formation at 0.625 uM after 10 days by crystal violet staining based imaging analysis (reference value: 100%); assay type: functional
Method in brief: (§2)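 SW620 cells seeded at 1000 cells/well in DMEM, left overnight at 37°C, 5% CO2, then exposed to compound for ten days with drug-containing medium renewed every three days. Cells were PBS-washed, fixed in 4% paraformaldehyde for 15 min, stained with 0.5% (w/v) crystal violet for 10 min, air-dried, photographed, and colonies quantified by image analysis.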

[23] = tested on: SW-620; test: Induction of apoptosis in human SW620 cells assessed as necrotic cells at 10 uM after 24 hrs by Annexin V-FITC/propidium iodide staining based flow cytometry (reference value: 0.15%); assay type: functional
[24] = tested on: SW-620; test: Induction of apoptosis in human SW620 cells assessed as necrotic cells at 2.5 uM after 24 hrs by Annexin V-FITC/propidium iodide staining based flow cytometry (reference value: 0.15%); assay type: functional
[25] = tested on: A549; test: Cytotoxicity against human A549 cells after 72 hrs by MTT assay; assay type: functional, cell-based; conditions: A549, 72 h
Method in brief: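 Tumour lines kept in DMEM with 10% FBS and 1% penicillin/streptomycin at 37°C, 5% CO2. Seeded at 1500-5000 cells/well by doubling time and size, 24 h, then compound in DMSO-containing medium (final DMSO 0.1%) for 72 h. MTT (5 mg/mL) 4 h at 37°C, DMSO solubilisation, absorbance at 570 nm.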

[26] = tested on: SW-620; test: Induction of apoptosis in human SW620 cells assessed as late apoptotic cells at 2.5 uM after 24 hrs by Annexin V-FITC/propidium iodide staining based flow cytometry (reference value: 0.43%); assay type: functional
[27] = tested on: SW-620; test: Cell cycle arrest in human SW620 cells assessed as accumulation at G2/M phase at 1.25 uM after 24 hrs by propidium iodide staining based flow cytometry (reference value: 19%); assay type: functional
[28] = tested on: SW-620; test: Induction of apoptosis in human SW620 cells assessed as late apoptotic cells at 2.5 uM after 72 hrs by Annexin V-FITC/propidium iodide staining based flow cytometry (reference value: 0.29%); assay type: functional
[29] = tested on: SW-620; test: Anticlonogenic activity against human SW620 cells assessed as colony formation at 2.5 to 5 uM after 10 days by crystal violet staining based imaging analysis (reference value: 100%); assay type: functional; method in brief: as §2

Row | SMILES | inhibition at 20 µM [1] [%] | Activity [2] [%] | Activity [3] [%] | Activity [4] [%] | Activity [5] [%] | Activity [6] [%] | Activity [7] [%] | Activity [8] [%] | Activity [9] [%] | Activity [10] [%] | Activity [11] [%] | Activity [12] [%] | Activity [13] | Activity [14] [%] | Activity [15] [%] | Activity [16] [%] | Activity [17] [%] | Activity [18] | inhibition at 20 µM [19] [%] | Activity [20] [%] | also measured
1 | COc1ccc(/C=C2\CCC/C(=C\c3cc(OC)c(OC)c(OC)c3)C2=O)cc1OC | > 50 | 4.06 | 0.2 | 12.47 | 93 | 66.34 | 12 | 2.85 | 12.66 | 0.35 | 40.33 | 94.51 | Dose-dependent effect | 86.22 | 55.03 | 13.21 | 34.33 | Dose-dependent effect | > 50 | 89.83 | Activity [21]: 1.55%; Activity [22]: 84.6%; Activity [23]: 0.82%; Activity [24]: 0.27%; IC50 [25]: 2.9 µM; Activity [26]: 1%; Activity [27]: 20%; Activity [28]: 17.24%; Activity [29]: 0%
2 | COc1ccc(/C=C2\CCC/C(=C\c3cccc(O)c3)C2=O)cc1OC | > 50 | 5.22 | 0.41 | 5.46 | 81.02 | 63.72 | 12.04 | 2.49 | 7.42 | 0.17 | 42.12 | 95.18 | Dose-dependent effect | 93.7 | 73.65 | 17 | 92.34 | Dose-dependent effect | > 50 | 96.2 | Activity [21]: 2.86%; Activity [22]: 93.4%; Activity [23]: 0.23%; Activity [24]: 0.2%; IC50 [25]: 4.3 µM; Activity [26]: 0.64%; Activity [27]: 24%; Activity [28]: 4.57%; Activity [29]: 0%
